Test results as given in ChEMBL document CHEMBL3352010, “Synthesis and Pharmacology of a Novel κ Opioid Receptor (KOR) Agonist with a 1,3,5-Trioxazatriquinane Skeleton” (ACS Med Chem Lett, 2014).

Tests used:
[1] = biological target: Mu-type opioid receptor (Mus musculus, UniProt P42866); assay: Displacement of [3H]DAMGO from mu opioid receptor in mouse whole brain without cerebellum
[2] = biological target: Delta-type opioid receptor (Mus musculus, UniProt P32300); assay: Displacement of [3H]DPDPE from delta opioid receptor in mouse whole brain without cerebellum
Chain of Delta-type opioid receptor (Mus musculus, UniProt P32300) (P32300 whole entry): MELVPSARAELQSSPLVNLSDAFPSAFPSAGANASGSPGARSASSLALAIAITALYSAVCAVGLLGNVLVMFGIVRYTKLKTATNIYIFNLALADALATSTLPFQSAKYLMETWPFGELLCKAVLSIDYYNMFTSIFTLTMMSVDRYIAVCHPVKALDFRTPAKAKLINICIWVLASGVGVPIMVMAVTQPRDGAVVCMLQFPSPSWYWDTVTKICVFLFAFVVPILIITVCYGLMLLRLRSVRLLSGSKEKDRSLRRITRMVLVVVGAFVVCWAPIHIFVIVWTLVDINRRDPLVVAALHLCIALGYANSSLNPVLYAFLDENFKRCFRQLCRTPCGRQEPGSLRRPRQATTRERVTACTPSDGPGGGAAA

[3] = biological target: Kappa-type opioid receptor (Cavia porcellus, UniProt P41144); assay: Displacement of [3H]U69593 from kappa opioid receptor in guinea pig cerebellum
Chain of Kappa-type opioid receptor (Cavia porcellus, UniProt P41144) (P41144 whole entry): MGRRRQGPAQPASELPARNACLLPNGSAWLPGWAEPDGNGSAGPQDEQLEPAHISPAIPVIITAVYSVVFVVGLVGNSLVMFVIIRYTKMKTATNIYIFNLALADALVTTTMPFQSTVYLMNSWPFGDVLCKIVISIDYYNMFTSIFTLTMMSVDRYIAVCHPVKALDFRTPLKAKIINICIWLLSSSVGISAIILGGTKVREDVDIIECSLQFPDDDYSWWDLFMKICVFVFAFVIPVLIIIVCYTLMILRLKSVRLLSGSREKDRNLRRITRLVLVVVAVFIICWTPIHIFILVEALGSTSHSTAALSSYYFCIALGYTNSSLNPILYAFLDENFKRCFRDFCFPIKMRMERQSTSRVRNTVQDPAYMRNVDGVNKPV

[4] = biological target: T1, Delta-type opioid receptor (Homo sapiens, UniProt P41143); assay: Agonist activity at human delta opioid receptor expressed in CHO cells assessed as stimulation of [35S]-GTPgammaS binding; assay type: functional, cell-based
T1 sequence (P41143 whole entry): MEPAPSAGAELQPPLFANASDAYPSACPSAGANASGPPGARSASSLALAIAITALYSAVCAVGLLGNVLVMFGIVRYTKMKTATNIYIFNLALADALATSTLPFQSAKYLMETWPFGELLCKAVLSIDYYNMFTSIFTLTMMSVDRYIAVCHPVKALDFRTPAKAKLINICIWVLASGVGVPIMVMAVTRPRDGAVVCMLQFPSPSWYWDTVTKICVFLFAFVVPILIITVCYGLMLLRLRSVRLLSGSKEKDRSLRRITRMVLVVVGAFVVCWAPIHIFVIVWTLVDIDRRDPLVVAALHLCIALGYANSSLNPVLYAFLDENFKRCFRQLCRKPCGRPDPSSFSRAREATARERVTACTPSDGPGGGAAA

[5] = biological target: T2, Kappa-type opioid receptor (Homo sapiens, UniProt P41145); assay: Agonist activity at human kappa opioid receptor expressed in CHO cells assessed as stimulation of [35S]-GTPgammaS binding; assay type: functional, cell-based
T2 sequence (P41145 whole entry): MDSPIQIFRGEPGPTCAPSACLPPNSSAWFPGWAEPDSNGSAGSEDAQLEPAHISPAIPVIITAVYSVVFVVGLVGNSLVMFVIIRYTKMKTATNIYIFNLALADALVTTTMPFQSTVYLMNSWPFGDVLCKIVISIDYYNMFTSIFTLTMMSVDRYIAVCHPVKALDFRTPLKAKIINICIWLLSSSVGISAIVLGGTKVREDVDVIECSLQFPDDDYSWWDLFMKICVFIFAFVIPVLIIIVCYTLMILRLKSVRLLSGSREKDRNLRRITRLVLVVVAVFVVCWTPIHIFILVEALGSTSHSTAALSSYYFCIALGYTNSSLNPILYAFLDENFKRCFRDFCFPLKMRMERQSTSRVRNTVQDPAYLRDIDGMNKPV

[6] = tested on: Mus musculus; assay: Analgesic activity in sc dosed mouse assessed as inhibition of acetic acid-induced writhing response treated 15 mins before acetic acid challenge measured after 10 mins; assay type: functional
In short: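 Test agent given s.c. to mice; 15 min later, 0.6% acetic acid i.p. at 10 mL/kg. After a 10 min delay, abdominal constrictions were counted over the next 10 min. 8 mice per group; group means ± SEM; ED50 taken from the dose-response. Statistics by one-way ANOVA with Bonferroni test versus vehicle.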

[7] = biological target: T1, Delta-type opioid receptor; assay: Agonist activity at human delta opioid receptor expressed in CHO cells assessed as stimulation of [35S]-GTPgammaS binding relative to DPDPE; assay type: functional, cell-based
[8] = biological target: T2, Kappa-type opioid receptor; assay: Agonist activity at human kappa opioid receptor expressed in CHO cells assessed as stimulation of [35S]-GTPgammaS binding relative to U69593; assay type: functional, cell-based

Chain of Mu-type opioid receptor (P42866 whole entry): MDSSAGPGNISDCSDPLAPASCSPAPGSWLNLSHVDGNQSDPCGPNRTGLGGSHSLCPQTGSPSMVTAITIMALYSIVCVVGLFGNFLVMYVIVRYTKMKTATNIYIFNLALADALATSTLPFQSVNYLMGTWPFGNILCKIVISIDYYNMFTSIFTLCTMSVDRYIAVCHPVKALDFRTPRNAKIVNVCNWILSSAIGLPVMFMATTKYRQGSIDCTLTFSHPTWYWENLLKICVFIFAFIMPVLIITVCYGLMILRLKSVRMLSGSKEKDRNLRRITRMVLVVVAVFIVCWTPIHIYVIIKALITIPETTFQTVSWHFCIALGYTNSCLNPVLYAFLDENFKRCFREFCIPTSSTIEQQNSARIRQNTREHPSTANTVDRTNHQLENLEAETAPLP

Structure (SMILES)	Ki [1]	Ki [2]	Ki [3]	also measured
C[C@@]1(c2cccc(O)c2)O[C@@H]2N3[C@H]1O[C@@](C)(c1cccc(O)c1)[C@@H]3O[C@@]2(C)c1cccc(O)c1 (relative stereo)	> 1000 nM	> 1000 nM	> 1000 nM	
COc1cccc([C@]2(C)O[C@H]3CO[C@@H]4N3[C@H]2O[C@]4(C)c2cccc(OC)c2)c1 (relative stereo)	> 1000 nM	> 1000 nM	> 1000 nM	
C[C@]1(c2cccc(O)c2)O[C@H]2CO[C@@H]3N2[C@H]1O[C@]3(C)c1cccc(O)c1 (relative stereo)	> 1000 nM	> 1000 nM	> 1000 nM	
C[C@@]1(c2cccc(O)c2)O[C@H]2CO[C@@H]3N2[C@H]1O[C@]3(C)c1cccc(O)c1 [listing 1 of 2 here]	> 1000 nM	> 1000 nM	4.63 nM	EC50 [4]: 83.7 nM; EC50 [5]: 50.3 nM; ED50 [6]: 3.5 mg/kg
COc1cccc([C@@]2(C)O[C@@H]3N4[C@H](CO[C@H]42)O[C@@]3(C)c2cccc(O)c2)c1 (relative stereo)	> 1000 nM	> 1000 nM	52.8 nM	
C[C@]1(c2cccc(O)c2)O[C@H]2CO[C@H]3CO[C@@H]1N32 (relative stereo)	> 1000 nM	> 1000 nM	> 1000 nM	
COc1cccc([C@]2(C)O[C@H]3CO[C@@H]4N3[C@H]2O[C@]4(C)c2cccc(O)c2)c1 (relative stereo)	> 1000 nM	> 1000 nM	> 1000 nM	
C[C@@]1(c2cccc(O)c2)O[C@H]2CO[C@@H]3N2[C@H]1O[C@@]3(C)c1cccc(O)c1 (relative stereo)	735 nM	> 1000 nM	793 nM	
C[C@@]1(c2cccc(O)c2)O[C@@H]2N3[C@H]1O[C@](C)(c1cccc(O)c1)[C@@H]3O[C@]2(C)c1cccc(O)c1 (relative stereo)	928 nM	> 1000 nM	> 1000 nM	
C[C@@]1(c2cccc(O)c2)O[C@H]2CO[C@@H]3N2[C@H]1O[C@]3(C)c1cccc(O)c1 [listing 2 of 2 here]				Emax [7]: 23.4%; Emax [8]: 96.8%; Activity [6]: Dose-dependent effect
C[C@@]1(c2cccc(O)c2)O[C@@H]2N3[C@H](CO[C@H]31)O[C@]2(C)c1cccc(O)c1 (relative stereo)	> 1000 nM	> 1000 nM	> 1000 nM	
CC1(c2cccc(O)c2)OC2COC3N2C1OC3(C)c1cccc(O)c1 (stereo not given)	293 nM	651 nM	> 1000 nM	
C[C@@]1(c2cccc(O)c2)O[C@H]2CO[C@H]3CO[C@@H]1N32 (relative stereo)	> 1000 nM	> 1000 nM	> 1000 nM	
C[C@@]1(c2cccc(O)c2)O[C@@H]2N3[C@H]1O[C@](C)(c1cccc(O)c1)[C@@H]3O[C@@]2(C)c1cccc(O)c1 (relative stereo)	652 nM	> 1000 nM	667 nM	
C[C@@]1(c2cccc(O)c2)O[C@H]2CO[C@@H]3N2[C@H]1O[C@]3(C)c1cccc(O)c1 (relative stereo) [listing 1 of 2 here]	> 1000 nM	> 1000 nM	6.09 nM	EC50 [5]: 97.5 nM
C[C@@]1(c2cccc(O)c2)O[C@H]2CO[C@@H]3N2[C@H]1O[C@]3(C)c1cccc(O)c1 (relative stereo) [listing 2 of 2 here]				Emax [8]: 98.2%
